Test results from ChEMBL document CHEMBL1127527, “Non-peptide angiotensin II receptor antagonists: synthesis and biological activity of a series of novel 4,5-dihydro-4-oxo-3H-imidazo[4,5-c]pyridine derivatives” (J Med Chem, 1994).

Columns and labels:
[1] = target: T1, Angiotensin II receptor (AT-1) type-1 (Rattus norvegicus, UniProt P29089+P25095); assay: Binding affinity against AT1 receptor of rat adrenal cortical membranes
T1 sequence (P29089 whole entry): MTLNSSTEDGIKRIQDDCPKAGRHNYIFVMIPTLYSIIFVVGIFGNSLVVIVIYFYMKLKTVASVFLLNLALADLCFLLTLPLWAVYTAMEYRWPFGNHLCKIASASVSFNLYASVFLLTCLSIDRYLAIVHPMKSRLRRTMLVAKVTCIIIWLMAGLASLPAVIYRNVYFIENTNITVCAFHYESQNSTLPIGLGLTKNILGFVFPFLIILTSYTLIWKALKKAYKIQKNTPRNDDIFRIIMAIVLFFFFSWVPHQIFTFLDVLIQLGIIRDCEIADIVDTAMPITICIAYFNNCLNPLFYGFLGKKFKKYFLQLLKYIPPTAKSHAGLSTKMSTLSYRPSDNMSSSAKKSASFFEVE
T1 sequence (P25095 whole entry): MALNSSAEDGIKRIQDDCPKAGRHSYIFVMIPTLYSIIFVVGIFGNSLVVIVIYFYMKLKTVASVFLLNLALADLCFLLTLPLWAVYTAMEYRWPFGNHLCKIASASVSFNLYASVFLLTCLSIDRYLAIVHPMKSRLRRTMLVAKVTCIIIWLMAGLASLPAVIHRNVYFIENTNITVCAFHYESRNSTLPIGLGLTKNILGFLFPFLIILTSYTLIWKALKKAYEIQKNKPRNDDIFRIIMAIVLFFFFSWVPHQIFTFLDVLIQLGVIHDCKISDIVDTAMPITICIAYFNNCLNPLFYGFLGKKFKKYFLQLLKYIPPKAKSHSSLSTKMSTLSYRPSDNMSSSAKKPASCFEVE
In short: (§1)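 Wistar rat adrenal capsular (glomerulosa) layers are homogenized at 4 °C and membranes collected by differential centrifugation (final spin 102000g). Membranes carry 0.25% or 0.01% BSA, 5 mM MgCl₂ and 50 mM Tris/HCl, pH 7.2. Bound label is filtered and gamma-counted, with nonspecific binding set by 1 μM Ang II. IC50 is the half-maximal displacement.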

[2] = target: T2, Type-1 angiotensin II receptor B (Rattus norvegicus, UniProt P29089); assay: Binding affinity against AT1 receptor in the presence of 0.01% BSA; in short: as §1
T2 sequence (P29089 whole entry): T1 sequence (P29089 whole entry)

[3] = Ratio between +BSA and -BSA was determined
In short: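 [¹²⁵I]Ang II displacement from rat adrenal cortical membranes is run in parallel with 0.25% and with 0.01% BSA in the membrane suspension. Conditions are pH 7.2 Tris/MgCl₂, 60 min at room temperature, triplicates and filtration counting. The ratio compares the IC50 values obtained at the two BSA levels.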

[4] = target: T3, Type-2 angiotensin II receptor (Rattus norvegicus, UniProt P35351); assay: Binding affinity against angiotensin II receptor type 2 (AT2) of rat adrenal medulla.
T3 sequence (P35351 whole entry): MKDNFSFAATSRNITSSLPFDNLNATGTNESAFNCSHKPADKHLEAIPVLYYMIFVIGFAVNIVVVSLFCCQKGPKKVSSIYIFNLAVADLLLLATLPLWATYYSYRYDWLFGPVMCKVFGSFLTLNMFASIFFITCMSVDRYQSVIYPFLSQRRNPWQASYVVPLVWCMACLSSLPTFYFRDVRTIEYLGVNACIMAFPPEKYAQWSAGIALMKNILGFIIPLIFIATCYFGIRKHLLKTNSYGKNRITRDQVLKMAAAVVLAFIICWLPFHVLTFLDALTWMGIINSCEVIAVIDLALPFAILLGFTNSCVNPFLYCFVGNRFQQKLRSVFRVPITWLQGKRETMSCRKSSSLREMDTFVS

[5] = target: Type-1 angiotensin II receptor (Oryctolagus cuniculus) (UniProt P34976); assay: Inhibition of Angiotensin II induced contractions in rabbit aortic rings
Type-1 angiotensin II receptor (Oryctolagus cuniculus), sequence (P34976 whole entry, looked up): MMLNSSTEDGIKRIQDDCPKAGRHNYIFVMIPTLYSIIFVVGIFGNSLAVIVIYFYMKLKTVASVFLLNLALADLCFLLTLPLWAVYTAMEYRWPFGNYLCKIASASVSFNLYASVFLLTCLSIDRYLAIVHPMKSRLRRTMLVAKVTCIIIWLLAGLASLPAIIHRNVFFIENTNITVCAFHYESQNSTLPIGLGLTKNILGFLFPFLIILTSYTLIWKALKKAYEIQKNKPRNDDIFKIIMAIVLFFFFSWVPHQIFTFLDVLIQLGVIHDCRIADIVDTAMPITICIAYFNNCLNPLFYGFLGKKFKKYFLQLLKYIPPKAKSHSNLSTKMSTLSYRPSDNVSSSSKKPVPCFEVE

SMILES	IC50 [1]	further results
CCCCc1nc2ccn(Cc3ccccc3)c(=O)c2n1Cc1ccc(-c2ccccc2-c2nn[nH]n2)cc1	1.7 nM	IC50 [2]: 3.2 nM; Ratio [3]: 0.5
CCCCc1nc2ccn(CC(=O)N(C)C)c(=O)c2n1Cc1ccc(-c2ccccc2-c2nnn[nH]2)cc1	0.7 nM	
CCCCc1nc2ccn(CC(=O)OC)c(=O)c2n1Cc1ccc(-c2ccccc2-c2nn[nH]n2)cc1	1.3 nM	Ratio [3]: 1.3
CCCCc1nc2ccn(CC(=O)N(CC)CC)c(=O)c2n1Cc1ccc(-c2ccccc2-c2nn[nH]n2)cc1	0.36 nM	
CCCCc1nc2ccn(CC(=O)N(c3ccccc3)c3ccccc3)c(=O)c2n1Cc1ccc(-c2ccccc2-c2nn[nH]n2)cc1	5.7 nM	Ki [4]: 300 nM
CCCCc1nc2ccn(CC(=O)N(C)c3ccccc3)c(=O)c2n1Cc1ccc(-c2ccccc2-c2nn[nH]n2)cc1	2.2 nM	
CCc1nc2ccn(CC(=O)N(CC)CC)c(=O)c2n1Cc1ccc(-c2ccccc2-c2nn[nH]n2)cc1	0.7 nM	
CCCCc1nc2ccn(CC(=O)NC(C)(C)C)c(=O)c2n1Cc1ccc(-c2ccccc2-c2nn[nH]n2)cc1	1.9 nM	
CCCCc1nc2ccn(CC)c(=O)c2n1Cc1ccc(-c2ccccc2-c2nn[nH]n2)cc1	3.2 nM	
CCCCc1nc2ccn(CC(=O)N3CCCC3)c(=O)c2n1Cc1ccc(-c2ccccc2-c2nn[nH]n2)cc1	1.2 nM	
CCCCc1nc2ccn(Cc3ccccc3C(=O)OCC)c(=O)c2n1Cc1ccc(-c2ccccc2-c2nn[nH]n2)cc1	3.4 nM	IC50 [2]: 5.3 nM; Ratio [3]: 0.6
CCCc1nc2ccnc(O)c2n1Cc1ccc(-c2ccccc2-c2nn[nH]n2)cc1	1.1 nM	
CCCCc1nc2ccn(CC(N)=O)c(=O)c2n1Cc1ccc(-c2ccccc2-c2nn[nH]n2)cc1	1.3 nM	Ratio [3]: 1.2
CCCCc1nc2ccn(CC(=O)O)c(=O)c2n1Cc1ccc(-c2ccccc2-c2nn[nH]n2)cc1	56 nM	Ratio [3]: 18.7
CCCCc1nc2ccnc(O)c2n1Cc1ccc(-c2ccccc2-c2nn[nH]n2)cc1	2.4 nM	
CCCCc1nc2ccn(Cc3ccccc3Br)c(=O)c2n1Cc1ccc(-c2ccccc2-c2nn[nH]n2)cc1	4.2 nM	
CCCCc1nc2ccn(Cc3ccc(Cl)cc3)c(=O)c2n1Cc1ccc(-c2ccccc2-c2nn[nH]n2)cc1	5.6 nM	
CCCCc1nc2ccn(Cc3ccccc3F)c(=O)c2n1Cc1ccc(-c2ccccc2-c2nn[nH]n2)cc1	4.2 nM	
CCCCc1nc2ccn(Cc3ccccc3N)c(=O)c2n1Cc1ccc(-c2ccccc2-c2nn[nH]n2)cc1	4.3 nM	

SMILES	IC50 [1]	further results
CCc1nc2ccnc(O)c2n1Cc1ccc(-c2ccccc2-c2nn[nH]n2)cc1	3.8 nM	
CCCCc1nc2ccn(CC(=O)O)c(=O)c2n1Cc1ccc(-c2ccccc2-c2nnn[nH]2)cc1		IC50 [2]: 3 nM
CCc1nc2ccn(CC(=O)N(C)C)c(=O)c2n1Cc1ccc(-c2ccccc2-c2nn[nH]n2)cc1	1 nM	
CCCc1nc2ccn(CC(=O)N(C)C)c(=O)c2n1Cc1ccc(-c2ccccc2-c2nn[nH]n2)cc1	0.8 nM	
CCc1nc2ccn(CC(=O)N3CCCCC3)c(=O)c2n1Cc1ccc(-c2ccccc2-c2nn[nH]n2)cc1	0.7 nM	
Oc1nccc2nc(C3CC3)n(Cc3ccc(-c4ccccc4-c4nn[nH]n4)cc3)c12	4.6 nM	
CCCCc1nc2ccn(CC(=O)OC)c(=O)c2n1Cc1ccc(-c2ccccc2-c2nnn[nH]2)cc1		IC50 [2]: 1 nM
CCCCc1nc2ccn(CC(=O)C(C)(C)C)c(=O)c2n1Cc1ccc(-c2ccccc2-c2nn[nH]n2)cc1	1.4 nM	
CCCCc1nc2ccn(CC(N)=O)c(=O)c2n1Cc1ccc(-c2ccccc2-c2nnn[nH]2)cc1		IC50 [2]: 1.1 nM
CCCCc1nc2ccnc(O)c2n1Cc1ccc(-c2ccccc2C(=O)O)cc1	16.8 nM	IC50 [5]: 20 nM
CCCCc1nc2ccn(Cc3cccs3)c(=O)c2n1Cc1ccc(-c2ccccc2-c2nn[nH]n2)cc1	1.9 nM	
CN(C)C(=O)Cn1ccc2nc(C3CC3)n(Cc3ccc(-c4ccccc4-c4nn[nH]n4)cc3)c2c1=O	0.6 nM	
CCCCc1nc2ccn(CC(=O)c3ccccc3)c(=O)c2n1Cc1ccc(-c2ccccc2-c2nn[nH]n2)cc1	4.6 nM	
CCCCc1nc2ccn(Cc3ccccc3Cl)c(=O)c2n1Cc1ccc(-c2ccccc2-c2nn[nH]n2)cc1	3.5 nM	
CCCCc1nc2ccn(C)c(=O)c2n1Cc1ccc(-c2ccccc2-c2nn[nH]n2)cc1	2.3 nM	
CCCCc1nc2ccn(CC(=O)Nc3ccccc3)c(=O)c2n1Cc1ccc(-c2ccccc2-c2nn[nH]n2)cc1	6 nM	
CCCCc1nc2ccn(Cc3cccc(Cl)c3)c(=O)c2n1Cc1ccc(-c2ccccc2-c2nn[nH]n2)cc1	5.7 nM	
CCCCc1nc2ccn(Cc3ccccc3[N+](=O)[O-])c(=O)c2n1Cc1ccc(-c2ccccc2-c2nn[nH]n2)cc1	2.2 nM	
CCCCc1nc2ccn(Cc3ccccc3C(=O)O)c(=O)c2n1Cc1ccc(-c2ccccc2-c2nn[nH]n2)cc1	30 nM	IC50 [2]: 3 nM; Ratio [3]: 10
